# Only some compounds are listed: those with a hit (about 2.1% of all), similar ones and a draw of the others.
# STAT3 act-1 = increases IL-6 driven STAT3 reporter signal | U3A cells, IL-6 STAT3-luciferase reporter, luminescence; 100% = signal with IL-6 EC80 alone | 0.91% of 190,000 active | activation (% of control), % at 5.6 µM;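 active means activation above the screen-wide mean of compound activation plus 3 SD, cut at about 130% in these data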;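 further: 0% = background luminescence of wells with medium and substrate only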
#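 Assay system – human STAT1-deficient U3A cells with stable STAT3-luciferase reporter · Also added – IL-6 (33 ng/mL) · Schedule – compound 1 h, then IL-6 6 h at 37 °C · Technique – reporter luminescence signal · Evaluation – % activation versus median of IL-6-stimulated wells · Benchmarks – IL-6-only wells as 100% reference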
# zVAD death inh = blocks zVAD induced death of L929 cells; 0.38% of 220,000 active; viability rescue, % at 10 µM; L929 zVAD necroptosis rescue, ATP luminescence, 24 h; with zVAD 60 µM;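 active means activation, scaled between plate controls, above about 75%, limit read from the data; inactive means activation under that limit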;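 further: 0% = zVAD with DMSO and 100% = DMSO alone without zVAD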
# TNF death inh = blocks TNF-alpha induced death of Jurkat FADD-/- cells. AID 463075. activation (protection from cell death), % at 10 µM. 0.068% of 220,000 active. Jurkat FADD-/- TNF necroptosis rescue, ATP luminescence, 24 h; 0 = TNF only, 100 = no-TNF cells;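 active means activation, meaning protection from cell death, of at least 50% relative to plate controls; inactive means activation below 50%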;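 further: necroptosis triggered by 40 ng/mL TNF-alpha added together with compound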
# STAT3 inh = inhibitors of IL-6 induced STAT3 signaling; U3A cells, IL-6 STAT3-luciferase reporter, luminescence; host cell line lacks STAT1; inhibition, % at 5.5 µM; 0.89% of 190,000 active; AID 862;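 active means inhibition above the mean inhibition across all screened compounds plus 3 SD, cut at about 44% in these data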;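 further: 0% = DMSO only wells and 100% = 100 µM nifuroxazide control wells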
# STAT1 inh-1 = reduces IFN-gamma driven STAT1 reporter signal; NIH 3T3 STAT1-luciferase reporter, luminescence; inhibition, % at 5.5 µM; 0.35% of 200,000 active; AID 920;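 active means inhibition above a set limit, the mean inhibition across all tested compounds plus 3 SD, cut at about 34% in these data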;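 further: 0% = IFN-gamma with DMSO and 100% = IFN-gamma with 300 µM nifuroxazide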
# STAT3 act-2 = confirmation of STAT3 signaling activators. shares compounds with STAT3 act-1. U3A STAT3-luciferase reporter, IL-6 potentiation, luminescence; U3A cells lack STAT1; 100 means same as IL-6 alone. potentiation (% of control), % at 5.7 µM. 64% of 1,200 active;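 active means percent activation of the STAT3 luciferase reporter above a set limit taken from the earlier primary screen, cut at about 130% in these data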;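 further: 0% = background signal of medium plus substrate and 100% = median of IL-6 with DMSO wells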
# NFkB act STAT3ct = counter-screen for STAT3 activators: NF-kappaB activation | shares compounds with STAT3 act-1 | human cells, NF-kappaB reporter activation | activation (% of control), % at 5.7 µM | 11% of 1,200 active | AID 1309; in the data active means activation above about 120%;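 further: reporter induced by TNF-alpha stimulation; 100% = median of stimulated DMSO wells and 0% = no signal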
# STAT1 act = STAT1 activation in STAT3 activator counter-screen; NIH 3T3 STAT1-luciferase reporter, IFN-gamma, luminescence; shares compounds with STAT3 act-1; AID 1318; 13% of 1,200 active; activation (% of control), % at 5.7 µM;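 active means activation above the solvent-only control well mean plus 3 SD, set per screening run, cut at about 120% in these data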;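 further: 100% = IFN-gamma with DMSO median signal so 100% means no change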
# STAT1 inh-2 = STAT1 inhibition, confirmation assay; inhibition, % at 5.5 µM; shares compounds with STAT1 inh-1; 55% of 200 active; NIH 3T3 STAT1-luciferase reporter, IFN-gamma, luminescence; AID 1263;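 active means triplicate mean inhibition exceeding the hit cutoff computed for the primary STAT1 screen, cut at about 35% in these data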;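 further: 0% = DMSO with IFN-gamma and 100% = 300 µM nifuroxazide with IFN-gamma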
# NFkB inh STAT1ct = counter-screen for STAT1 inhibitors: NF-kappaB inhibition. 30% of 200 active. HEK293T NF-kB luciferase reporter, TNF-alpha induced, luminescence. inhibition, % at 5.7 µM. shares compounds with STAT1 inh-1;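 active means inhibition above the mean of solvent-only control wells plus 3 SD of those wells, cut at about 15% in these data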;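 further: 0% = DMSO with TNF-alpha and 100% = MG-132 control with TNF-alpha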
# STAT3 inh STAT1c = inhibits STAT3, counter-screen to STAT1 inhibitors; shares compounds with STAT1 inh-1; inhibition, % at 5.7 µM; U3A cells, IL-6 STAT3 luciferase reporter, luminescence; cells lacking STAT1; 20% of 200 active;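 active means inhibition above the mean of solvent-only control wells plus 3 SD, set per campaign, cut at about 25% in these data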;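 further: 0% = IL-6 plus DMSO and 100% = IL-6 plus nifuroxazide control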
# zVAD death conf = confirmed blocker of zVAD induced death in L929 cells; shares compounds with zVAD death inh; L929 zVAD-induced necroptosis rescue, ATP luminescence, 24 h; activation (protection from necroptosis), % at 10 µM; 16% of 760 active; AID 463117;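 active means mean protection from necroptosis of at least 50% over duplicate tests; inactive means mean protection below 50%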;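 further: 0% = cells with zVAD alone and 100% = vehicle cells without zVAD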
# The depositor's hits bear a star; . = no result shown.
SMILES,STAT3 act-1,zVAD death inh,TNF death inh,STAT3 inh,STAT1 inh-1,STAT3 act-2,NFkB act STAT3ct,STAT1 act,others
Nc1ccccc1C(=O)OCc1ccc([N+](=O)[O-])cc1,86.8,1.0,2.3,17.5,-37.9,.,.,.,
CC1(C)CC(=O)C(C=NCCN2CCN(C(=O)Cc3ccc(F)cc3)CC2)=C(O)C1,104.1,2.4,-0.1,-0.5,34.4*,.,.,.,STAT1 inh-2=0.3;NFkB inh STAT1ct=-3.6;STAT3 inh STAT1c=-7.0
O=C(Nc1ccc(OC(=O)N2CCCCC2)cc1)N1CCOCC1,84.4,-0.3,2.1,22.1,36.1*,.,.,.,STAT1 inh-2=13.6;NFkB inh STAT1ct=4.8;STAT3 inh STAT1c=12.1
COc1ccc(NP(=O)(Oc2ccc(Cl)cc2)Oc2ccc(Cl)cc2)cc1OC,104.3,1.4,4.4,-7.6,4.6,.,.,.,
Cn1cccc1/C=C1\C(=O)NC(=O)N(Cc2ccco2)C1=O,145.9*,-1.1,-2.3,-44.5,-15.4,118.5,109.5,103.5,
CCCCN1C(=O)NC(=O)C2(Cc3c(nc4ccccn4c3=O)N3CCc4ccccc4C32)C1=O (stereo unspecified),141.7*,-0.3,-2.6,-44.4,-1.0,142.9*,106.4,102.9,
C=CC1CN2CCC1CC2C(OC(C)=O)c1ccnc2ccc(OC)cc12 (stereo unspecified),.,-0.5,4.9,.,.,.,.,.,
Cc1ccc(OCCn2cccc2/C=C2/C(=O)NC(=O)N(Cc3ccco3)C2=O)cc1,.,-0.7,3.0,.,.,.,.,.,
CC(=O)Cc1c[nH]c2ccccc12,.,1.9,1.2,.,.,.,.,.,
CCCCn1c(=O)c(C(=O)Nc2ccccc2)c(O)c2ccccc21,154.0*,2.6,0.4,-60.7,-5.3,161.1*,106.6,102.5,
Cc1cc([N+](=O)[O-])c2ccccc2[n+]1[O-],.,81.0*,-28.4,.,.,.,.,.,zVAD death conf=66.6*
O=C(Nc1ccc(OC(=O)N2CCCC2)cc1)N1CCOCC1,94.8,-0.3,-2.0,10.3,1.2,.,.,.,
C=CCN(CC=C)Cc1c[nH]c2ccccc12,146.7*,0.1,-15.7,-46.4,0.1,133.7*,106.7,84.2,
Cc1ccc(-c2nc(N(C)C3CCN(C)CC3)c3ccccc3n2)cc1,172.2*,34.0,-4.2,-76.0,1.2,154.5*,98.6,97.2,
CSc1ccc(CN2CCN(Cc3ccccc3Cl)CC2)cc1,111.1,-0.3,-1.0,-12.1,2.5,.,.,.,

# High-throughput results from PubChem BioAssay.
